Published values from different studies.
Protocols differ between the studies behind these lines.
Target: Serine/threonine-protein kinase Nek7 (NEK7, Homo sapiens, UniProt Q8TDX7)

SMILES	read-out	mode	method	concentration	endpoint	result
Cn1cc(-c2cc(F)cc(N3CCn4c(cc5c4CCCC5)C3=O)c2CO)cc(Nc2ccc(N3CCN(C4COC4)CC3)cn2)c1=O	enzyme activity	inhibitor		0.1 µM	inhibition	10%
CC(C)(C)c1cc(C=C(C#N)C#N)cc(Br)c1O	enzyme activity	inhibitor		0.5 µM	remaining activity	89.5%
Cc1nn(C)cc1-c1nc2c(N3CCN(Cc4ccc(Cl)cc4)CC3)c(Cl)cnc2[nH]1	binding		competition with immobilised ligand	1 µM	remaining binding	100%
N#CC1(c2ccccn2)CCN(Cc2cc(C(=O)O)c(=O)n3ccccc23)CC1	cell-free assay		competition with immobilised ligand	1 µM	remaining binding	100%
Nc1ncc(-c2nc(N3CCOCC3)nc(N3CCOCC3)n2)c(C(F)F)n1	binding		competition with immobilised ligand	10 µM	remaining binding	70%
COc1ncccc1-c1cnn2ccc(N3CCN(C(=O)OC(C)C)CC3)nc12	binding		competition with immobilised ligand	1 µM	remaining binding	100%
COc1cc(Nc2ncc(F)c(Nc3ccc4c(n3)NC(=O)C(C)(C)O4)n2)cc(OC)c1OC	binding		competition with immobilised ligand	10 µM	inhibition	100%
Cn1cc(-c2cccc(N3CCc4c(sc5c4CC(C)(C)C5)C3=O)c2CO)cc(Nc2ccncn2)c1=O	enzyme activity	inhibitor		1 µM	inhibition	1%
O=c1[nH]c2ccccc2n1C1CCN(Cc2ccc(-c3[nH]c4cc5ncnc5cc4nc3-c3ccccc3)cc2)CC1	cell-free assay			0.5 µM	remaining signal	99.6%
Cn1cncc1[C@](O)(COc1ccc(C#N)cc1-c1ccc(OC(F)(F)F)cc1)c1ccc(C#N)cc1	cell-free assay		competition with immobilised ligand	1 µM	remaining binding	46%
